Data taken from ChEMBL document CHEMBL1126650, “Synthesis and structure-activity relationships of novel benzimidazole and imidazo[4,5-b]pyridine acid derivatives as thromboxane A2 receptor antagonists” (J Med Chem, 1993).

How the values were obtained:
[1] = test system: Cavia porcellus; test: In vivo inhibition of […]- epoxymethano-PGH2 (1 uM) induced platelet aggregation of guinea pig platelet-rich plasma (PRP) 1 hr after per os administration at 0.3 mg/kg po; format: functional
Summary of the method: (§1)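 Guinea pigs dosed orally. Platelet-rich plasma taken 1 h later and aggregation triggered with 11,9-epoxymethano-PGH2 (U-IPA) at 1 µM.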

[2] = test system: Cavia porcellus; test: In vivo inhibition of […]- epoxymethano-PGH2 (1 uM) induced platelet aggregation of guinea pig platelet-rich plasma (PRP) 1 hr after per os administration at 1 mg/kg po; format: functional; summary of the method: as §1
[3] = biological target: T1, Thromboxane A2 receptor (Homo sapiens) (UniProt P21731); test: In vitro for percent inhibition against TXA2 / PGH-2 receptor using [125I]PTA-OH in human platelets at 10 e-5 M
T1 sequence (whole entry): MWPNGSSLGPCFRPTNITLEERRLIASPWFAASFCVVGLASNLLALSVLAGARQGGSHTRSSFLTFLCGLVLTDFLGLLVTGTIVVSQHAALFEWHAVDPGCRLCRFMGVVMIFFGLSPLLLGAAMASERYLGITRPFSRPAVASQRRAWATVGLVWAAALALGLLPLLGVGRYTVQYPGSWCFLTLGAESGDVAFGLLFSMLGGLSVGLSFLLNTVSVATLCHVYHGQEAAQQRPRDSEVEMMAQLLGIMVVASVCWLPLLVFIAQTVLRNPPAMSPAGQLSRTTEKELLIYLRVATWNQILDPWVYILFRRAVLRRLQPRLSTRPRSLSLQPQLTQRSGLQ
Summary of the method: (§2)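 Washed human platelets from volunteer blood drawn into EDTA 5 mM and indomethacin 20 µM (final); PRP at 200 g, pellet at 2000 g. 5 × 10^7 platelets incubated 30 min at 37 °C with 0.1 nM [125I]PTA-OH in Tris/NaCl/dextrose/indomethacin buffer, pH 7.4. Screening at 10^-7 and 10^-5 M. Filtration, gamma counting. Nonspecific binding set by a tetrahydrocarbazole-acetic acid antagonist. Triplicate.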

[4] = biological target: T1, Thromboxane A2 receptor (Homo sapiens); test: Tested in vitro for percent inhibition against TXA2 / PGH-2 receptor using [125I]PTA-OH in human platelets at 10 e-7 M; summary of the method: as §2
[5] = biological target: T2, Thromboxane A2 receptor (Homo sapiens, UniProt P21731); test: Tested in vitro for inhibition constant against TXA2 / PGH-2 receptor using [125I]PTA-OH binding affinity to human platelets
T2 sequence (P21731 whole entry): T1 sequence (whole entry)

Row | inhibition [3] [%] | inhibition [4] [%] | Ki [5] [nM] | SMILES | inhibition in vivo at 0.3 mg/kg [1] [%] | inhibition in vivo at 1 mg/kg [2] [%]
1 | 100 | 97 | 21 | CC(C)(CC(=O)O)Cc1nc2cc(Cl)cnc2n1Cc1ccc(Cl)cc1 [MIPITROBAN] | 44 | 81
2 | 100 | 49 | – | CC(C)(CC(=O)O)Cc1nc2ccccc2n1Cc1cccc(C(F)(F)F)c1 | – | –
3 | 100 | 52 | – | Cc1ccc(Cn2c(CC(C)(C)CC(=O)O)nc3ccccc32)cc1 | – | –
4 | 39 | 6 | – | O=C(O)CCCSc1nc2cc(Cl)cnc2n1Cc1ccc(Cl)cc1 | – | –
5 | 98 | 80 | 52 | O=C(O)CC1(Cc2nc3cc(F)ccc3n2Cc2ccc(Cl)cc2)CC1 | – | –
6 | 100 | 79 | 4 | COc1ccc(Cn2c(CC(C)(C)CC(=O)O)nc3cc(F)ccc32)cc1 | – | –
7 | 28 | 0 | – | CC(C)(CC(=O)O)c1nc2ccccc2n1Cc1ccc(Cl)cc1 | – | –
8 | 99 | 88 | 11 | CC(C)(CC(=O)O)Cc1nc2ccccc2n1Cc1ccc(Br)cc1F | – | –
9 | 100 | 28 | – | O=C(O)CCCCSc1nc2cc(F)ccc2n1Cc1ccc(Cl)cc1 | – | –
10 | 100 | 66 | – | CC(C)(CC(=O)O)Cc1nc2ccccc2n1Cc1ccc(F)cc1 | – | –
11 | 100 | 100 | – | CC(C)(CC(=O)O)Cc1nc2cc(F)ccc2n1Cc1ccc(S(C)(=O)=O)cc1 | – | –
12 | 100 | 100 | – | CSc1ccc(Cn2c(CC(C)(C)CC(=O)O)nc3cc(F)ccc32)cc1 | – | –
13 | 87 | 77 | – | CC(C)(CC(=O)O)Cc1nc2cc(Cl)ccc2n1Cc1ccc(Cl)cc1F | – | –
14 | 97 | 2 | 810 | O=C(O)[C@H]1CC[C@@H]1c1nc2cc(F)ccc2n1Cc1ccc(Cl)cc1 | – | –
15 | 60 | 24 | – | O=C(O)CCCSc1nc2cc(Cl)cnc2n1Cc1ccc(Br)cc1F | – | –
16 | 62 | 41 | 39 | CC(C)(CC(=O)O)Cc1nc2cccnc2n1Cc1ccc(Cl)cc1 | – | –
17 | 100 | 30 | – | CC(C)(Sc1nc2cc(Cl)cnc2n1Cc1ccc(Cl)cc1)C(=O)O | – | –
18 | 90 | 7 | – | CC(C)(CC(N)=O)Cc1nc2ccccc2n1Cc1ccc(Cl)cc1 | – | –
19 | 82 | 69 | – | CC(C)(CC(=O)O)Cc1nc2cc(Cl)ccc2n1Cc1ccc(S(C)(=O)=O)cc1 | – | –

Second part, the compound before the results:

Row | SMILES | inhibition [3] [%] | inhibition [4] [%] | Ki [5] [nM] | inhibition in vivo at 0.3 mg/kg [1] [%] | inhibition in vivo at 1 mg/kg [2] [%]
20 | O=C(O)CC(Cc1nc2ccccc2n1Cc1ccc(Cl)cc1)c1ccccc1 (stereo not given) | 17 | 0 | – | – | –
21 | COc1ccc2c(c1)nc(CC(C)(C)CC(=O)O)n2Cc1ccc(Cl)cc1 | 100 | 44 | – | – | –
22 | CC(C)(Cc1nc2cc(F)ccc2n1Cc1ccc(Cl)cc1)C(=O)O | 50 | 0 | 1700 | – | –
23 | CSc1ccc(Cn2c(CC(C)(C)CC(=O)O)nc3cc(Cl)ccc32)cc1 | 89 | 87 | 6 | – | –
24 | CC(C)(CC(=O)O)Cc1nc2cc(F)ccc2n1Cc1ccc(Br)cc1 | 95 | 92 | 12 | – | –
25 | CC(C)(CC(=O)O)Cc1nc2cc(F)ccc2n1Cc1ccc(Cl)cc1 | 100 | 94 | 7.8 | – | –
26 | CC(C)(CC(=O)O)Cc1nc2cc(F)ccc2n1Cc1ccc(Cl)cc1F | 77 | 58 | – | – | –
27 | O=C(O)[C@@H]1CC=CC[C@@H]1c1nc2cc(F)ccc2n1Cc1ccc(Cl)cc1 | 96 | 15 | 510 | – | –
28 | O=C(O)CCCSc1nc2cc(F)ccc2n1Cc1ccc(Cl)cc1 | 93 | 8 | – | – | –
29 | CC(CC(=O)O)Cc1nc2ccccc2n1Cc1ccc(Cl)cc1 (stereo not given) | 100 | 10 | – | – | –
30 | CC(C)(CC(=O)O)Cc1nc2ccccc2n1Cc1ccccc1 | 95 | 13 | – | – | –
31 | CC(C)(CC(=O)O)Cc1nc2cc(Cl)c(Cl)cc2n1Cc1ccc(Cl)cc1 | 100 | 14 | – | – | –
32 | CC(C)(CC(=O)O)Cc1nc2cc(Cl)ccc2n1Cc1ccc(Br)cc1F | 95 | 74 | – | – | –
33 | CCC(C)(CC(=O)O)Cc1nc2ccccc2n1Cc1ccc(Cl)cc1 (stereo not given) | 100 | 57 | – | – | –
34 | CC(C)(CC(=O)O)Cc1nc2cc(Cl)ccc2n1Cc1ccc(Cl)c(Cl)c1 | 92 | 71 | 12 | – | –
35 | CC(C)(CC(=O)O)Cc1nc2ccccc2n1Cc1ccc(Cl)cc1 | 100 | 85 | – | – | –
36 | CC(C)(CC(=O)O)Cc1nc2cc(F)ccc2n1Cc1ccc(Br)cc1F | 100 | 98 | – | – | –
37 | CC(C)(CCC(=O)O)Cc1nc2cc(F)ccc2n1Cc1ccc(Cl)cc1 | 87 | 56 | 23 | – | –
38 | CC(C)(Sc1nc2cc(F)ccc2n1Cc1ccc(Cl)cc1)C(=O)O | 83 | 3 | 670 | – | –
39 | COc1ccc(Cn2c(CC(C)(C)CC(=O)O)nc3ccccc32)cc1 | 100 | 89 | – | – | –

Row | SMILES | inhibition [3] [%] | inhibition [4] [%] | Ki [5] [nM] | inhibition in vivo at 0.3 mg/kg [1] [%] | inhibition in vivo at 1 mg/kg [2] [%]
40 | CC(C)(CC(=O)O)Cc1nc2ccccc2n1Cc1ccc([N+](=O)[O-])cc1 | 100 | 83 | – | – | –
41 | CSc1ccc(Cn2c(CC(C)(C)CC(=O)O)nc3cc(Cl)cnc32)cc1 | 87 | 82 | 7 | – | –
42 | CCC(CC)(CC(=O)O)Cc1nc2ccccc2n1Cc1ccc(Cl)cc1 | 97 | 35 | 160 | – | –
43 | CC(C)(CC(=O)O)Cc1nc2cc(Cl)ccc2n1Cc1ccc(Cl)cc1 | 99 | 74 | – | – | –
44 | O=C(O)CCc1nc2cc(F)ccc2n1Cc1ccc(Cl)cc1 | 64 | 0 | 5600 | – | –
45 | O=C(O)COc1ccc(CCNS(=O)(=O)c2ccccc2)cc1 | 95 | 13 | – | – | –
46 | O=C(O)CCCSc1nc2cccnc2n1Cc1ccc(Cl)cc1 | 64 | 27 | – | – | –
47 | CC(C)(CC(=O)O)Cc1nc2cc(Br)ccc2n1Cc1ccc(Cl)cc1 | 67 | 38 | – | – | –
48 | O=C(O)CC1(Cc2nc3cc(F)ccc3n2Cc2ccc(Cl)cc2)CCCCC1 | 98 | 0 | 870 | – | –
49 | O=C(O)CC1CCCc2c1n(Cc1ccc(Cl)cc1)c1ccc(F)cc21 (stereo not given) | 100 | 100 | 15.3 | – | –
50 | CC(Sc1nc2cc(F)ccc2n1Cc1ccc(Cl)cc1)C(=O)O (stereo not given) | 83 | 9 | – | – | –
51 | O=C(O)CC1(Cc2nc3cc(F)ccc3n2Cc2ccc(Cl)cc2)CCCC1 | 100 | 71 | – | – | –
52 | CC(C)(CC(=O)O)Cc1nc2ccccc2n1Cc1ccc(Br)cc1 | 96 | 86 | 16 | – | –
53 | CC(C)(CC(=O)O)Cc1nc2cc(F)ccc2n1Cc1ccc(Cl)c(Cl)c1 | 92 | 89 | – | – | –
54 | CC(C)(CC(=O)O)Cc1nc2ccccc2n1Cc1ccc(O)cc1 | 96 | 50 | – | – | –
55 | COc1ccc(Cn2c(CC(C)(C)CC(=O)O)nc3cc(Cl)ccc32)cc1 | 100 | 95 | 20 | – | –
56 | O=C(O)[C@H]1CCC[C@@H]1c1nc2cc(F)ccc2n1Cc1ccc(Cl)cc1 | 100 | 37 | 140 | – | –
57 | CC(C)(CC#N)Cc1nc2ccccc2n1Cc1ccc(Cl)cc1 | 0 | 0 | – | – | –
58 | CC(C)(CC(=O)O)Cc1nc2cc(Cl)ccc2n1Cc1ccc(Br)cc1 | 100 | 98 | – | – | –
